Measured values reported in ChEMBL document CHEMBL3739255, “Novel Series of Dihydropyridinone P2X7 Receptor Antagonists” (J Med Chem, 2015).
pIC50: −log10 of the molar value.

How the values were obtained:
Rattus norvegicus [1] = species on record: Rattus norvegicus; assay: Inhibition of rat central type benzodiazepine receptor at 10 uM by radioligand binding assay
In short: (§1)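 Single-concentration screen at 10 uM in a commercial 78-receptor panel run by CEREP; results are given as % inhibition.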

[2] = Metabolic stability in human plasma; format: ADME, cell-free; conditions: read-out: Stability (converted)
In short: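 Compound incubated in human plasma for 4 h and monitored for degradation.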

[3] = Drug metabolism in cynomolgus monkey urine assessed as hydrolysis of amide bond at 10 mg/kg; format: ADME, organism-based, Macaca fascicularis; conditions: in vivo
[4] = biological target: Mu-type opioid receptor (Homo sapiens) (UniProt P35372); assay: Inhibition of human mu opioid receptor at 10 uM by radioligand binding assay
In short: (§2)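 Outsourced broad receptor-screening panel of 78 targets, each tested at a single 10 uM concentration; read-out is percent inhibition. Detailed conditions are given only in the Supporting Information.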

[5] = biological target: Peroxisome proliferator-activated receptor gamma (Homo sapiens) (UniProt P37231); assay: Inhibition of human PPARgamma at 10 uM; in short: as §2
[6] = biological target: Delta-type opioid receptor (Homo sapiens) (UniProt P41143); assay: Inhibition of human delta opioid receptor at 10 uM by radioligand binding assay; in short: as §2
Sequence of Delta-type opioid receptor (Homo sapiens) (P41143 whole entry): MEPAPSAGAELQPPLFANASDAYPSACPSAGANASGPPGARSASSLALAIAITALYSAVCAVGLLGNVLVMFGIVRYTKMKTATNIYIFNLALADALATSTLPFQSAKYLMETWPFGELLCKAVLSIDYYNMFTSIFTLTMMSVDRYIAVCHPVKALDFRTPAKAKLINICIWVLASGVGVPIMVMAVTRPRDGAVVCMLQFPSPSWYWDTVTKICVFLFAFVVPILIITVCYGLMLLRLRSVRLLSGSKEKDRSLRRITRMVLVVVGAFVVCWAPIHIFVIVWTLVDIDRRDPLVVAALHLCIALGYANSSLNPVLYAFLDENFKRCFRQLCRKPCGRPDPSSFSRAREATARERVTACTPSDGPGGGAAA

[7] = biological target: Neuropeptide Y receptor type 2 (Homo sapiens) (UniProt P49146); assay: Inhibition of human neuropeptide Y2 receptor at 10 uM by radioligand binding assay; in short: as §2
Sequence of Neuropeptide Y receptor type 2 (Homo sapiens) (P49146 whole entry): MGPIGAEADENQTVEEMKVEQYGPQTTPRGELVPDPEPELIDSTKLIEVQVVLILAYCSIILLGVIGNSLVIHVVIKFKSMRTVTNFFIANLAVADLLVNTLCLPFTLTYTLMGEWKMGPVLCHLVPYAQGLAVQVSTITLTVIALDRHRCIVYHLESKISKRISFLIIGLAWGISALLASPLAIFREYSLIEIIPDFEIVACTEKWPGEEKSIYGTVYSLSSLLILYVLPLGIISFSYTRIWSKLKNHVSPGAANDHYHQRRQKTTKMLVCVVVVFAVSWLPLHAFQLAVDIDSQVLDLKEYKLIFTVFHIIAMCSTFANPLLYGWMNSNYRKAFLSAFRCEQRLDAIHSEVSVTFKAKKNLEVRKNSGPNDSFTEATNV

Liver microsome = assay: Drug metabolism in human liver microsomes assessed as GSH adduct UV peak area at 20 uM preincubated for 5 mins followed by NADPH addition measured after 60 mins by LC/MS/MS analysis relative to total area of GSH adduct, other metabolites, parent compound; format: ADME; conditions: 1 h, BLD = below limit of detection
Rattus norvegicus [8] = assay: Dose normalized AUC in rat at 2 mg/kg, po administered as single dose; format: ADME, organism-based; conditions: in vivo
In short: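 Single-dose rat PK: iv at 0.5 mg/kg and po at 2 mg/kg. n ≥ 2 animals per time point. Oral AUC normalized to dose; clearance, Vdss and half-life taken from the iv arm.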

P2X purinoceptor 1 = P2X purinoceptor 1 (Homo sapiens, UniProt P51575); assay: Inhibition of P2X1R (unknown origin)
In short: (§3)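 Selectivity at other P2X receptor subtypes, read as IC50 in a FLIPR Ca2+ flux assay.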

[9] = biological target: P2X2/P2X3 heterotrimeric receptor (Homo sapiens, UniProt P56373+Q9UBL9); assay: Inhibition of P2X2/3R (unknown origin); format: protein-complex assay; in short: as §3
Sequence of P2X2/P2X3 heterotrimeric receptor (Q9UBL9 whole entry): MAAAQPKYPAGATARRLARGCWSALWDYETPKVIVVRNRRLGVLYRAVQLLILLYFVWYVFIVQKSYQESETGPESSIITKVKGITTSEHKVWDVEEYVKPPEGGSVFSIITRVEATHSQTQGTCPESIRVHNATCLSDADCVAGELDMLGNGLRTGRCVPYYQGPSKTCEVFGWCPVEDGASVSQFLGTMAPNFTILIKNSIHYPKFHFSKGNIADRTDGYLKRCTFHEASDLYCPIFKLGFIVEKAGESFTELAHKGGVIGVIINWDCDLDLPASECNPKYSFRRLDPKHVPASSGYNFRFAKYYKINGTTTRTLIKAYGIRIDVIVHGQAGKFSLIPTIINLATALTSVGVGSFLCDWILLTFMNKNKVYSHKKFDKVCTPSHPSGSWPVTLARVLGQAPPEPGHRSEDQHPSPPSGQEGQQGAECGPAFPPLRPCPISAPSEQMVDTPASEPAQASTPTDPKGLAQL
Sequence of P2X2/P2X3 heterotrimeric receptor (P56373 whole entry): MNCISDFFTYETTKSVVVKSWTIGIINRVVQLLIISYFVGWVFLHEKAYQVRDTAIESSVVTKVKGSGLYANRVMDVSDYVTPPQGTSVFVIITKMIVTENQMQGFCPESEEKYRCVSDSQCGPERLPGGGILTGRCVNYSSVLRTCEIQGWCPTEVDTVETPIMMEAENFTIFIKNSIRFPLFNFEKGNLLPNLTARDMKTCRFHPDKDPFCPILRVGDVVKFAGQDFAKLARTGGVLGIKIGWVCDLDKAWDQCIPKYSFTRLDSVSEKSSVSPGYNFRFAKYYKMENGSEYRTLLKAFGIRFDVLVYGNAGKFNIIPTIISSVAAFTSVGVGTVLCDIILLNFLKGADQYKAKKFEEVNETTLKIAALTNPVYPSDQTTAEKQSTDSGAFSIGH

[10] = biological target: Adenosine receptor A2a (Homo sapiens) (UniProt P29274); assay: Inhibition of human adenosine A2A receptor at 10 uM by radioligand binding assay; in short: as §2
[11] = biological target: Beta-1 adrenergic receptor (Homo sapiens) (UniProt P08588); assay: Inhibition of human beta1-adrenoceptor at 10 uM by radioligand binding assay; in short: as §2
[12] = biological target: Type-2 angiotensin II receptor (Homo sapiens) (UniProt P50052); assay: Inhibition of human angiotensin 2 receptor 2 at 10 uM; in short: as §2
Sequence of Type-2 angiotensin II receptor (Homo sapiens) (P50052 whole entry): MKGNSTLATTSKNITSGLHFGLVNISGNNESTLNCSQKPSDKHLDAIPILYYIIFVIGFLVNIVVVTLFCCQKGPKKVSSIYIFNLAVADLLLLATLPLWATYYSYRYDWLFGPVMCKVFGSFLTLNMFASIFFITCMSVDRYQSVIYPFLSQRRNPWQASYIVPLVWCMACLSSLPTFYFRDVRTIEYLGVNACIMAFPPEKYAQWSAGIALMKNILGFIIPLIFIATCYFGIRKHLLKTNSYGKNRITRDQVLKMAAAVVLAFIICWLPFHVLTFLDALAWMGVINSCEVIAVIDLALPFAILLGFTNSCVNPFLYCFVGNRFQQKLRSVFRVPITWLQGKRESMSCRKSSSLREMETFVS

[13] = biological target: Cannabinoid receptor 1 (Homo sapiens) (UniProt P21554); assay: Inhibition of human CB1 receptor at 10 uM by radioligand binding assay
In short: (§4)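 Commercial receptor scan across a 78-target panel, with percent inhibition measured at a test concentration of 10 uM.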

[14] = biological target: D(4) dopamine receptor (Homo sapiens) (UniProt P21917); assay: Inhibition of human dopamine D4.4 receptor at 10 uM; in short: as §2
[15] = biological target: D(1B) dopamine receptor (Homo sapiens) (UniProt P21918); assay: Inhibition of human dopamine D5 receptor at 10 uM; in short: as §2
Sequence of D(1B) dopamine receptor (Homo sapiens) (P21918 whole entry): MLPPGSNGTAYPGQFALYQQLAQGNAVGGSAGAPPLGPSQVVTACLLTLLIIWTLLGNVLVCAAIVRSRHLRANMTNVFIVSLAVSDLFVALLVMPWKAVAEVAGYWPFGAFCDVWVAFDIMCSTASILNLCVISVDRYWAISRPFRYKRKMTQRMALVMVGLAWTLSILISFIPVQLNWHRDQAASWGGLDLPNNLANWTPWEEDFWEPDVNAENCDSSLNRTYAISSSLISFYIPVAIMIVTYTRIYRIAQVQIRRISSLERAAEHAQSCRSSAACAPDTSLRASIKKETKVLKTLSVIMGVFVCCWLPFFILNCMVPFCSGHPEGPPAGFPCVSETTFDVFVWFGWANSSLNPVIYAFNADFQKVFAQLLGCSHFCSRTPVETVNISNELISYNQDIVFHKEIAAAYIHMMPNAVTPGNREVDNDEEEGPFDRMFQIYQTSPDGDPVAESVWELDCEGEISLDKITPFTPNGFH

[16] = biological target: Endothelin-1 receptor (Homo sapiens) (UniProt P25101); assay: Inhibition of human ETA receptor at 10 uM by radioligand binding assay; in short: as §4
Sequence of Endothelin-1 receptor (Homo sapiens) (P25101 whole entry): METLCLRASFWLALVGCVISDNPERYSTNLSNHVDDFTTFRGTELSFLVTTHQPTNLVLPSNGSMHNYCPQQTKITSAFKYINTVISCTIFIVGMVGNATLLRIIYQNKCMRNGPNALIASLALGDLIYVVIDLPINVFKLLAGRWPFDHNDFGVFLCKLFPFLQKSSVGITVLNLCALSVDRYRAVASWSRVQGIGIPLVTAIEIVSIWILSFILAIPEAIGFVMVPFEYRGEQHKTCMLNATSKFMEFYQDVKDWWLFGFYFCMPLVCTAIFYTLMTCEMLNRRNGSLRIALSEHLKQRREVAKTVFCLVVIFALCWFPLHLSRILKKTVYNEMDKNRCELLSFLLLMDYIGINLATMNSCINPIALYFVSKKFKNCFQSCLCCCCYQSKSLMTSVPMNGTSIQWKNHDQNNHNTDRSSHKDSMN

Rattus norvegicus [17] = species on record: Rattus norvegicus; assay: Inhibition of rat GABA receptor at 10 uM by radioligand binding assay; in short: as §2
[18] = biological target: Galanin receptor type 1 (Homo sapiens) (UniProt P47211); assay: Inhibition of human galanin receptor 1 at 10 uM by radioligand binding assay; in short: as §2
[19] = biological target: Galanin receptor type 2 (Homo sapiens) (UniProt O43603); assay: Inhibition of human galanin receptor 2 at 10 uM by radioligand binding assay; in short: as §2
Sequence of Galanin receptor type 2 (Homo sapiens) (O43603 whole entry): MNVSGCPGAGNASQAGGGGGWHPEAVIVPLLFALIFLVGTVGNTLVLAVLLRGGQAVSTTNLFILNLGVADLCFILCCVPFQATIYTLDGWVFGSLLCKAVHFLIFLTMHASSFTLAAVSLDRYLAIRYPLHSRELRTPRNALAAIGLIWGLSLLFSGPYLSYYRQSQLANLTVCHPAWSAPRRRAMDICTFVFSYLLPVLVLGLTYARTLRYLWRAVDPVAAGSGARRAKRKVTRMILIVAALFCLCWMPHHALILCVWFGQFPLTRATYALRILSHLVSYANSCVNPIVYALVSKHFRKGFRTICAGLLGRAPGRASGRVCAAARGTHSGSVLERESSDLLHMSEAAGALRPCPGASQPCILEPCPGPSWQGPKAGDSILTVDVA

[20] = biological target: C-X-C chemokine receptor type 2 (Homo sapiens) (UniProt P25025); assay: Inhibition of human CXCR2 at 10 uM by radioligand binding assay; in short: as §4
[21] = biological target: Melanocortin receptor 4 (Homo sapiens) (UniProt P32245); assay: Inhibition of human MC4 receptor at 10 uM; in short: as §4
[22] = biological target: Muscarinic acetylcholine receptor M3 (Homo sapiens) (UniProt P20309); assay: Inhibition of human muscarinic M3 receptor at 10 uM; in short: as §2
Sequence of Muscarinic acetylcholine receptor M3 (Homo sapiens) (P20309 whole entry, looked up): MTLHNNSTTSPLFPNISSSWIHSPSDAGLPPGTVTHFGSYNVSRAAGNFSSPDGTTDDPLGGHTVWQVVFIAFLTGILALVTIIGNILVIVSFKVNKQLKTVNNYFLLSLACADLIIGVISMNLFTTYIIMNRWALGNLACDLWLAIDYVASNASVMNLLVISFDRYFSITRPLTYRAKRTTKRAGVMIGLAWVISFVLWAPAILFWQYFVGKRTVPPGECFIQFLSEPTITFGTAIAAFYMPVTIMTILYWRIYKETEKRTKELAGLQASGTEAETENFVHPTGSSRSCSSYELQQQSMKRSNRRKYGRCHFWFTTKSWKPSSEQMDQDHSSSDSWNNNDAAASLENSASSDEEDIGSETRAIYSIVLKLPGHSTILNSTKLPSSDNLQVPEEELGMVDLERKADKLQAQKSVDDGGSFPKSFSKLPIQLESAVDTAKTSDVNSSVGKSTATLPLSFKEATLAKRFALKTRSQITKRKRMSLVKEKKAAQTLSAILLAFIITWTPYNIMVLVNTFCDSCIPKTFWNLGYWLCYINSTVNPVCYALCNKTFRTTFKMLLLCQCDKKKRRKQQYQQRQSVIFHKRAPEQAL

[23] = biological target: Muscarinic acetylcholine receptor M5 (Homo sapiens) (UniProt P08912); assay: Inhibition of human muscarinic M5 receptor at 10 uM; in short: as §2
[24] = biological target: Substance-K receptor (Homo sapiens) (UniProt P21452); assay: Inhibition of human NK2 receptor at 10 uM by radioligand binding assay; in short: as §4
Sequence of Substance-K receptor (Homo sapiens) (P21452 whole entry): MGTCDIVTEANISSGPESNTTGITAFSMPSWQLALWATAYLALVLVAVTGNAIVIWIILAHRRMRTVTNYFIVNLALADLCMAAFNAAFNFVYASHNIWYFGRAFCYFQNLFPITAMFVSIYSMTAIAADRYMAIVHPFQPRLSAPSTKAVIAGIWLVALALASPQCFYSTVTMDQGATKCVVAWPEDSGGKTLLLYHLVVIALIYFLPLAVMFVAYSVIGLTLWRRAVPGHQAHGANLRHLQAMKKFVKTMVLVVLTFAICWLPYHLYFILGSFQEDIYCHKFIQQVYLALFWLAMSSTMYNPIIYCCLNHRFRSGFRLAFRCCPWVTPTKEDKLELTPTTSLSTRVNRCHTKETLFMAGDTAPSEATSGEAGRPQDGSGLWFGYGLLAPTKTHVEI

[25] = biological target: Neuromedin-K receptor (Homo sapiens) (UniProt P29371); assay: Inhibition of human NK3 receptor at 10 uM; in short: as §4
[26] = biological target: 5-hydroxytryptamine receptor 5A (Homo sapiens) (UniProt P47898); assay: Inhibition of human 5-HT5A receptor at 10 uM by radioligand binding assay; in short: as §4
[27] = biological target: 5-hydroxytryptamine receptor 2B (Homo sapiens) (UniProt P41595); assay: Inhibition of human 5-HT2B receptor at 10 uM by radioligand binding assay; in short: as §4
Sequence of 5-hydroxytryptamine receptor 2B (Homo sapiens) (P41595 whole entry): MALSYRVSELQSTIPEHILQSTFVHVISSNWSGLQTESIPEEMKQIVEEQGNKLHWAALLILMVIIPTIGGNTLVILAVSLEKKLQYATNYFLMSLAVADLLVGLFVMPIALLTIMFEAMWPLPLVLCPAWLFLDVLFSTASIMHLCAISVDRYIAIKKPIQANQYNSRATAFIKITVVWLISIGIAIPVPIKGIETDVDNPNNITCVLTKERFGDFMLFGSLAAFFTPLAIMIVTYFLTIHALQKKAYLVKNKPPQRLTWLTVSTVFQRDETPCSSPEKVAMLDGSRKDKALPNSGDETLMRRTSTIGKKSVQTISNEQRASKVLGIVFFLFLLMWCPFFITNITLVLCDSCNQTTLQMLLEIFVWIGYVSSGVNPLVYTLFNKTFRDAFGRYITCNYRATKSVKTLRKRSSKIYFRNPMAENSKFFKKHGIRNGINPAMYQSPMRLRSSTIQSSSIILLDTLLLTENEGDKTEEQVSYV

[28] = biological target: 5-hydroxytryptamine receptor 1B (Homo sapiens) (UniProt P28222); assay: Inhibition of human 5-HT1B receptor at 10 uM by radioligand binding assay; in short: as §4
[29] = biological target: Prostaglandin E2 receptor EP4 subtype (Homo sapiens) (UniProt P35408); assay: Inhibition of human prostanoid EP4 receptor at 10 uM by radioligand binding assay; in short: as §2
[30] = biological target: Small conductance calcium-activated potassium channel (Rattus norvegicus) (UniProt P70604+P70606+P70605); assay: Inhibition of rat small conductance calcium-activated potassium channel at 10 uM by radioligand binding assay; format: protein assay; in short: as §1
Rattus norvegicus [31] = species on record: Rattus norvegicus; assay: Inhibition of rat GABA-chloride channel receptor at 10 uM by radioligand binding assay; in short: as §2

SMILES: Cc1cc(Cl)c(OCCO)cc1NC(=O)C1=CNC(=O)C[C@H]1c1ccc(F)cc1
- inhibition (Rattus norvegicus [1]): < 30%
- half-life [2]: 4 h
- Stability [3]: Stable
- inhibition [4]: < 30%
- inhibition [5]: < 30%
- inhibition [6]: < 30%
- inhibition [7]: < 30%
- Drug metabolism (Liver microsome): BLD
- AUC/dose (Rattus norvegicus [8]): 1550 ng·h/mL/mg/kg
- pIC50 (P2X purinoceptor 1): < 5.00
- pIC50 [9]: < 5.00
- inhibition [10]: < 30%
- inhibition [11]: < 30%
- inhibition [12]: < 30%
- inhibition [13]: < 30%
- inhibition [14]: < 30%
- inhibition [15]: < 30%
- inhibition [16]: < 30%
- inhibition (Rattus norvegicus [17]): < 30%
- inhibition [18]: < 30%
- inhibition [19]: < 30%
- inhibition [20]: < 30%
- inhibition [21]: < 30%
- inhibition [22]: < 30%
- inhibition [23]: < 30%
- inhibition [24]: < 30%
- inhibition [25]: < 30%
- inhibition [26]: < 30%
- inhibition [27]: < 30%
- inhibition [28]: < 30%
- inhibition [29]: < 30%
- inhibition [30]: < 30%
- inhibition (Rattus norvegicus [31]): < 30%
